The results in this text go back to ChEMBL document CHEMBL4359913, “Identification and characterization of benzo[d]oxazol-2(3H)-one derivatives as the first potent and selective small-molecule inhibitors of chromodomain protein CDYL” (Eur J Med Chem, 2019).

Each structure is given as a SMILES string. Active and inactive are the calls of the source. The rule behind the calls is not given here.

Experiment [1] has as its target T1, Chromodomain Y-like protein (Mus musculus) (UniProt Q9WTK2).
T1 sequence (whole entry): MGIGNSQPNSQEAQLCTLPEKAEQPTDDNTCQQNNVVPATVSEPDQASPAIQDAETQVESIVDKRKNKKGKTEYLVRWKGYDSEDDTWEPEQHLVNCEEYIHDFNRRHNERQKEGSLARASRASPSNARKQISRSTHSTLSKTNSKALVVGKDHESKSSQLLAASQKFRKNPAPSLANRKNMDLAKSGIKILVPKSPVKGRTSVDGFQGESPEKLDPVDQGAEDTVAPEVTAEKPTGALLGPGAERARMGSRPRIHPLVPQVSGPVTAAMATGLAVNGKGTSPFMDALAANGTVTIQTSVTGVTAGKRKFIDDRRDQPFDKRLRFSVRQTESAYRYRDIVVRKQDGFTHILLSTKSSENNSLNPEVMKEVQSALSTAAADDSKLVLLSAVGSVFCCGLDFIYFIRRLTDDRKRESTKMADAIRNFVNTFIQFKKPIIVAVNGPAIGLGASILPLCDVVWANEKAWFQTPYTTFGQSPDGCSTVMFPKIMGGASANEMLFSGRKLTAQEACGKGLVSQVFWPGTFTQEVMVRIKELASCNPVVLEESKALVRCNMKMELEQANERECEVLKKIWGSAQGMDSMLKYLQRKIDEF
Nature of the experiment: Inhibition of CDYL in C57BL/6 mouse hippocampal neurons as increase in MYT1 mRNA expression at 150 uM incubated for 24 hrs by RT-qPCR analysis. Put shortly:
(§1)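 Mouse cortical or hippocampal neurons, dissociated with trypsin and kept in Neurobasal/B27, treated with 150 µM compound for 24 h. mRNA measured by SYBR green RT-qPCR with the 2^-ΔΔCt method, GAPDH as reference, relative to DMSO. Mean ± S.E.M. of triplicate experiments, Student's t-test.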
(Real-time PCR tracks product formation cycle by cycle.)

Experiment [2] deals with T1, Chromodomain Y-like protein (Mus musculus). As to the kind of experiment: Inhibition of CDYL in C57BL/6 mouse cortical neurons as increase in BDNF mRNA expression at 150 uM incubated for 24 hrs by RT-qPCR analysis. In outline:
as §1

Experiment [3] has as its target T2, Chromodomain Y-like protein (Homo sapiens, UniProt Q9Y232).
T2 sequence (Q9Y232 whole entry): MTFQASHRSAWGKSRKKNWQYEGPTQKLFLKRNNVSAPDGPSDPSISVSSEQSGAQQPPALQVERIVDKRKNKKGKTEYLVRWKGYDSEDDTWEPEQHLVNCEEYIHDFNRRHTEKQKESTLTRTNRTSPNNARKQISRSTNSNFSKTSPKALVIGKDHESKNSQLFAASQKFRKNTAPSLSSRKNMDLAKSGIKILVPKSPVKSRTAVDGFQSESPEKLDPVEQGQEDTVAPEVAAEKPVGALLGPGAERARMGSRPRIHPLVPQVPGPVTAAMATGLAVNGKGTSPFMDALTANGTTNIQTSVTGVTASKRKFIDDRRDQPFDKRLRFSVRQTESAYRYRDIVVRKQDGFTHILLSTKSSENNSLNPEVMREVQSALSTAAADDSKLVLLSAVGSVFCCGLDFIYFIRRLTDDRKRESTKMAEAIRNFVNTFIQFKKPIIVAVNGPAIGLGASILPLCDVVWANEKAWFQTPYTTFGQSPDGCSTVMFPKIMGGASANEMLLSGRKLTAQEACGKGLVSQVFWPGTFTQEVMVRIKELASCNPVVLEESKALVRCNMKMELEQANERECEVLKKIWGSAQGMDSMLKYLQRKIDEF
Nature of the experiment: Binding affinity to recombinant human N-terminal GST-tagged CDYL (1 to 60 residues) expressed in Escherichia coli […] by SPR analysis. Put shortly:
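GST-tagged chromodomain expressed in E. coli BL21 with 0.2 mM IPTG at 28 °C for 6 h. Purified on GSTrap, tag removed with PreScission protease. Amine-coupled to CM5 chip at pH 4.0–4.5 (5000–10000 RU). Compound run as a 1.5- or 2-fold series from 100 µM in PBSP with 5% DMSO, 25 °C, 30 µL/min, 60 s association and 60 s dissociation.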
(In general: SPR reads the build-up and loss of mass on a sensor chip optically.)

The target in experiment [4] is T3, Chromodomain Y-like protein (Homo sapiens) (UniProt Q9Y232).
T3 sequence (whole entry): T2 sequence (Q9Y232 whole entry)
Nature of the experiment: Inhibition of CDYL in human SH-SY5Y cells assessed as decrease in enrichment of CDYL at BDNF promoter site at 150 uM incubated for 24 hrs by ChIP-qPCR analysis. It is filed as cell-based. Put shortly: (§2)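 About 1×10^7 SH-SY5Y cells given 150 µM compound or DMSO for 24 h, fixed in 1% formaldehyde for 10 min. Chromatin immunoprecipitated overnight-style (12 h, 4 °C) with CDYL or H3K27me3 antibody, captured on Protein A/G beads, washed, decrosslinked at 65 °C. Promoter DNA quantified by qPCR, mean ± S.E.M. of triplicate experiments, Student's t-test.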

In experiment [5] the target is T3, Chromodomain Y-like protein (Homo sapiens). As to the kind of experiment: Inhibition of CDYL in human SH-SY5Y cells assessed as decrease in enrichment of CDYL at VGF promoter site at 150 uM incubated for 24 hrs by ChIP-qPCR analysis. The format is cell-based. Put shortly:
as §2

Experiment [6] concerns the target T1, Chromodomain Y-like protein (Mus musculus). Nature of the experiment: Inhibition of CDYL in C57BL/6 mouse hippocampal neurons as increase in VGF mRNA expression at 150 uM incubated for 24 hrs by RT-qPCR analysis. Put shortly:
as §1

The target of experiment [7] is T3, Chromodomain Y-like protein (Homo sapiens). As to the kind of experiment: Inhibition of CDYL in human SH-SY5Y cells assessed as decrease in enrichment of CDYL at MYT1 promoter site at 150 uM incubated for 24 hrs by ChIP-qPCR analysis. The format is cell-based. In outline: as §2
The target in experiment [8] is T4, Chromobox protein homolog 7 (Homo sapiens, UniProt O95931).
T4 sequence (O95931 whole entry): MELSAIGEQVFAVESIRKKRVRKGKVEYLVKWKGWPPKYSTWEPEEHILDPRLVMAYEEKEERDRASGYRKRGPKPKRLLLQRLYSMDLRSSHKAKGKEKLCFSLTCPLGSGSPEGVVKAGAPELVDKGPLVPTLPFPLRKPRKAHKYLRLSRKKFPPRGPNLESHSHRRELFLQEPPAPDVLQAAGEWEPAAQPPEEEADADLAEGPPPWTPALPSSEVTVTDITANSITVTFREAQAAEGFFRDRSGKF
Nature of the experiment: Binding affinity to recombinant human N-terminal GST-tagged CBX7 (1 to 62 residues) expressed in Escherichia coli […] by SPR analysis. Put shortly: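 Chromodomain expressed with N-terminal GST tag in E. coli BL21 (IPTG 0.2 mM at OD600 0.6–0.8, 28 C for 6 h), GSTrap purified, tag cleaved by PreScission protease, amine-coupled to CM5 chip at pH 4.0–4.5 (5000–10000 RU). […] Mean ± SD of at least two replicates, each in duplicate.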

In experiment [9] the target is T1, Chromodomain Y-like protein (Mus musculus). As to the kind of experiment: Inhibition of CDYL in C57BL/6 mouse cortical neurons as increase in MYT1 mRNA expression at 150 uM incubated for 24 hrs by RT-qPCR analysis. In outline:
as §1

Experiment [10] shares this target. Nature of the experiment: Inhibition of CDYL in C57BL/6 mouse hippocampal neurons as increase in BDNF mRNA expression at 150 uM incubated for 24 hrs by RT-qPCR analysis. Put shortly: as §1
Experiment [11] deals with T3, Chromodomain Y-like protein (Homo sapiens). Nature of the experiment: Inhibition of CDYL in human SH-SY5Y cells assessed as decrease in enrichment of H3K27me3 at MYT1 promoter site at 150 uM incubated for 24 hrs by ChIP-qPCR analysis. It is filed as cell-based. Put shortly: as §2

Turning to `O=C(Cn1c(=O)oc2ccccc21)N1CCC(N2CCCC2)CC1`, the result in experiment [1], in experiment [2], in experiment [6], in experiment [9] and in experiment [10] was Active. The Kd in experiment [3] was 0.5 µM; in [8], 16.2 µM. Besides, the inhibition entry in experiment [4], in [5], in experiment [7] and in experiment [11] was “Active” throughout.

Broadly, the Kd is the constant that tells how readily two partners part at equilibrium.
